# RGS4 act: potentiators or activators of RGS4; HEK293 M3R/inducible RGS4, carbachol calcium flux Fluo4; active compounds read low; B-score at 10 µM; hit rate 0.92% among 310,000; AID 463111;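 active = B-score of the integrated calcium signal more than 4 SD below the library mean, with starting fluorescence not abnormally high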;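 also: negative B-score means reduced calcium response which marks RGS4 activation or potentiation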
#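 Detection: kinetic calcium fluorescence imaging with Fluo4-AM dye, 2 µM / Material: HEK293 cells with stable M3R and inducible RGS4 / Schedule: recording 10 s baseline at 1 Hz, 100 s post-agonist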
# RGS4 block: inhibitors of human RGS4; HEK293 M3R/RGS4 inducible, Fluo-4 calcium flux; active compounds read high; triggered by carbachol at its EC20; B-score at 10 µM; hit rate 0.45% among 310,000;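 active = B-score, a plate-corrected calcium signal, over three deviations above library mean, with baseline fluorescence within five deviations of library mean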;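 also: RGS4 expression induced by doxycycline in cells with stable M3 receptor; B-score is computed from the integrated fluorescence ratio over baseline after carbachol; higher B-score means a larger calcium signal and so more RGS4 inhibition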
# Target sequence (P49798 whole entry, looked up): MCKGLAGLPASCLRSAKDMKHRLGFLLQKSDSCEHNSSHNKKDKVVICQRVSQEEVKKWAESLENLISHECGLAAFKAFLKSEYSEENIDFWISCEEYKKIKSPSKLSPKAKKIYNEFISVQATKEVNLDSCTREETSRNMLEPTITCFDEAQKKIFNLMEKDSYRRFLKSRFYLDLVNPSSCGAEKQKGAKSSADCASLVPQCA
# MrgX1 PAM: allosterically activates human MrgX1 receptor signaling; Q96LB2; MrgX1-HEK293, Fluo-4 calcium flux, FDSS; active compounds read high; B-score at 10 µM; hit rate 0.63% among 310,000;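 active = plate-corrected calcium response at least 3 library SD above typical, normal starting fluorescence, not activating the receptor alone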;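 also: compound read alongside a low EC10 to EC30 dose of BAM8-22 agonist; peak minus trough fluorescence over baseline measured at the second addition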
# MrgX1 antag: antagonists of human MrgX1 receptor | Q96LB2 | MRGX1-HEK293 calcium flux, Fluo-4, BAM8-22 antagonism; active compounds read low | B-score at 10 µM | hit rate 1.3% among 310,000;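 active = calcium-response B-score plate-corrected more than 3 library SD below zero, starting fluorescence within 5 deviations, no agonist response on first addition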;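 also: peak minus trough fluorescence over baseline after final BAM8-22 challenge near maximal dose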
# MrgX1 agonist: human MrgX1 receptor agonism, primary screen; Q96LB2; MrgX1-HEK293 cells, Fluo-4 calcium fluorescence, agonist mode; active compounds read high; B-score at 10 µM; hit rate 0.44% among 310,000; AID 588627;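 active = calcium response B-score plate-corrected fluorescence ratio at least 3 library SD, with starting fluorescence B-score inside 5 SD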
#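 Assay system: MrgX1-expressing HEK293 cells / Amount: fifteen thousand cells per well / Doses: test compound in the initial addition of three / Timing: cells plated overnight, dye loaded 0.5 h 37 °C, 0.5 h room temperature / Technique: kinetic calcium dye fluorescence, Fluo-4 NW / Control set: positive and negative controls per plate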
# MrgX1 PAM conf: reconfirmed allosteric activator of human MrgX1 receptor; MrgX1-HEK293, Fluo-4 calcium fluorescence, FDSS; hit rate 13% among 1,200; activation (ratio percentage), % at 10 µM; AID 602413; shares compounds with MrgX1 PAM;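 active = ratio at least 3 SD above the weak peptide control, stable starting fluorescence, no direct agonism earlier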;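 also: compound followed by low BAM8-22 agonist challenge near EC20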
# HEK293 Ca flux: counter-screen for MrgX1 antagonists: effect in parental HEK293 cells; shares compounds with MrgX1 antag; Fluo-4 calcium fluorescence, FDSS; fluorescence ratio F(max-min)/F0 at 10 µM; hit rate 2% among 4,000; AID 624111;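 active = duplicate-averaged calcium fluorescence ratio at least three times the standard deviation of buffer wells, a nonspecific response in parental cells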
# HEK293 Ca counter: MrgX1 allosteric activator counter-screen hit in parental HEK293 cells. shares compounds with MrgX1 antag. parental HEK293 calcium flux, Fluo-4 fluorescence ratio; active compounds read high. fluorescence ratio F(max-min)/F0 at 10 µM. hit rate 0.4% among 4,000. AID 624114;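 active = calcium fluorescence ratio, averaged over duplicates, at least 3 SD of the buffer-well ratio, meaning a nonspecific response in receptor-free cells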;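 also: untransfected parental HEK293 lacking MrgX1 used as counterscreen for MrgX1 allosteric activators; fluorescence change taken during the second addition on a kinetic imager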
# HEK293 Ca cntr2: activity in parental HEK293 cells lacking MrgX1 receptor; fluorescence ratio F(max-min)/F0 at 10 µM; Fluo-4 calcium fluorescence (FDSS); active compounds read high; shares compounds with MrgX1 antag; hit rate 8.7% among 4,000;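 active = calcium fluorescence ratio at least three times the spread of buffer wells, meaning a non-specific response in parental cells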
# * = called active by the depositor; i = inactive; . = no result shown. This is a sample that favours compounds with a hit; in the whole collection about 3.5% have one here.
SMILES,RGS4 act,RGS4 block,MrgX1 PAM,MrgX1 antag,MrgX1 agonist,MrgX1 PAM conf,HEK293 Ca flux,HEK293 Ca counter,HEK293 Ca cntr2
Cc1nc(Cl)c(C#N)cc1-c1ccccc1,i,i,i,i,i,.,.,.,.
Cc1cc(C(=O)CCC(=O)N(C)CC(=O)Nc2ccccc2Br)c(C)s1,i,i,i,i,i,.,.,.,.
COc1ccc(C(=O)O/N=C/c2ccc(S(=O)(=O)c3ccc(Cl)cc3)nc2)cc1,i,i,i,i,i,.,.,.,.
O=C(c1cc2nc(-c3ccc(F)cc3)cc(C(F)(F)F)n2n1)N1CCCCC1c1cccnc1 (stereo not drawn),i,i,7.1*,i,i,i,i,i,i
CCCCc1cn([C@@H](CCCCN)C(=O)N2CCNCC2)nn1,i,i,i,i,i,.,.,.,.
C=CCSC1=N/C(=C\c2cc(OCC)c(OC(C)=O)c([N+](=O)[O-])c2)C(=O)S1,i,i,i,i,i,.,.,.,.
Cc1sc(NC(=O)c2cccnc2)nc1-c1ccccc1,i,i,11*,i,i,i,i,i,i
COc1cccc(CNC(=O)C2CCN(c3nnc(N4CCCC4=O)s3)CC2)c1,i,i,i,i,i,.,.,.,.
Cc1ccc(Nc2cc(C)nc3c(C)cccc23)cc1,i,i,7.3*,i,i,i,i,i,i
CCCC1(c2ccccc2)NC(=O)N(CC(=O)c2[nH]c(C)c(C(=O)OCC)c2C)C1=O (stereo not drawn),i,i,i,i,i,.,.,.,.
CCc1ccc(N(CC(=O)Nc2ccc(OC)cc2OC)S(C)(=O)=O)cc1,i,i,15*,i,i,i,i,i,i
CN(c1cccc(NC(=O)CN(c2ccc(Cl)c(Cl)c2)S(=O)(=O)c2ccccc2)c1)S(C)(=O)=O,i,i,i,i,i,.,.,.,.
CC(Cc1ccccc1)Nc1ncnc2c1ncn2C1OC(CO)C(O)C1O (stereo not drawn),i,i,7.6*,i,i,i,i,i,i
CC(=O)N1CCc2cc(Br)cc(S(=O)(=O)NCCN3CCCCC3C)c21 (stereo not drawn),i,i,9.1*,i,i,i,i,i,i
COc1ccccc1NC(=O)c1ccccc1NS(=O)(=O)c1cccs1,i,i,54*,i,i,29%*,i,i,i
CC(CCCC(C)(C)O)NC(=O)c1ccc(OC2CCN(C(=O)C3CC3)CC2)cc1 (stereo not drawn),i,i,i,i,i,.,.,.,.
CCOC(=O)Cc1cc(=O)n2[nH]cc(-c3ccc(Cl)cc3)c2n1,i,i,i,i,i,.,.,.,.
CC(CNC(=O)CN1C(=O)c2cccnc2Oc2ccc(Cl)cc21)c1ccccc1 (stereo not drawn),i,i,12*,i,i,i,i,i,i
Cc1ccc(-c2csc(NC(=O)c3cccc(C)c3)c2C(=O)O)cc1,i,i,6.6*,i,i,i,i,i,i
CC(=O)c1ccc(NC(=O)CCn2c(=S)oc3ccccc32)cc1,i,i,i,i,i,.,.,.,.
CCc1ccc(C(N)=S)cc1,i,i,9*,i,i,i,i,i,i

# Bioassay records: PubChem, Johns Hopkins Ion Channel Center
